# A1 apoptosis 2 – A1 inhibitors via caspase activation, primary screen, cell-based, luminescence, HTS, two replicates. MEF A1-2A-BIM cells, caspase-Glo luminescence, 3 h; percent of clofoctol response, DMSO zero. caspase activation, % (test concentration not listed). 24,000 tested, under 10 active; in the data active means caspase activation above about 5.9%
#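 system = A1-2A-BIM-expressing MEF cells | quantity = 2500 MEF cells/well | dosing = 50 nL compound per well, pinned | schedule = overnight cell settling, then 3 h compound exposure, 37 °C | signal = luminescence from DEVD-luciferin Caspase-Glo reagent, 1:1 in 50 mM HEPES, 1 h RT | read-out = Caspase-3/7 activation, seen as rise in luminescence signal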
# T cruzi HTS – inhibitors of intracellular Trypanosoma cruzi, primary screen, cell-based, plate reader, single point, set 2; intracellular Trypanosoma cruzi in host cells; activity score (inhibition), % at 5.01 µM; 22,000 tested, 4.9% active; AID 651903, 2012; in the data active means activity score above about 55%;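 further: parasites and compound incubated about four days before reading; 0% = median of neutral control wells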
# INS-1E rescue – protection of INS-1E cells from cytokine death, primary screen, ATP luminescence, single point. 20,000 tested, 0.1% active. INS-1E cytokine-induced death, 48 h; normalised: neutral wells 0, positive control 100. AID 488910, 2010. protection from cytokine-induced ATP loss, % at 10 µM;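 active means mean replicate protection from cytokine-induced ATP loss at least 50% and at least 75% of replicates each reaching 50%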
#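 Test system: INS-1E rat cells | Quantity: 8000 cells per well | Medium: Phenol-red-free RPMI with 5% fetal bovine serum | Reagent: Cytokine cocktail of IFN-γ, TNF-α and IL-1β | Doses: One compound concentration, pin transfer | Timing: 48 h co-treatment, 10 min post-lysis read | Technique: Luminescent ATP assay (CellTiter-Glo)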
# An asterisk follows results filed as active; · = not tested or not shown. Shown is part of a subset that was picked to be rich in hits.
SMILES,A1 apoptosis 2,T cruzi HTS,INS-1E rescue
O=C(CCCCCCC(=O)N/N=C/c1ccc(OCCO)cc1)NO,·,6,116*
Cc1ccc(S(=O)(=O)Nc2ccc3c(c2)C(=O)N([C@H](C)CO)C[C@H](C)[C@H](CN(C)Cc2ccc(-c4ccccc4)cc2)O3)cc1,·,17,2
C[C@@H]1CCCCO[C@@H](CN(C)Cc2ccccc2)[C@@H](C)CN([C@H](C)CO)C(=O)c2cc(NC(=O)NC3CCCCC3)ccc2O1,-1,-8,-23
C[C@H](CO)N1C[C@H](C)[C@@H](CN(C)Cc2ccc3c(c2)OCO3)Oc2c(NS(C)(=O)=O)cccc2C1=O,0,-30,7
Cc1ccc(/C=N/NC(=O)c2ccccn2)o1,-4,2,-3
C[C@H](CO)N1C[C@H](C)[C@@H](CN(C)C(=O)Nc2cccc3ccccc23)Oc2c(NC(=O)Nc3ccc(C(F)(F)F)cc3)cccc2C1=O,·,61*,-8
C[C@@H]1CCCCO[C@@H](CN(C)Cc2ccc(Cl)c(Cl)c2)[C@@H](C)CN([C@H](C)CO)C(=O)c2cc(NC(=O)Cc3ccccc3)ccc2O1,0,64*,-45
O=C(CCCCC(=O)N/N=C/c1c(O)ccc2ccccc12)NO,0,-4,132*
C[C@H](CO)N1C[C@H](C)[C@H](CN(C)S(=O)(=O)c2ccc(Oc3ccccc3)cc2)OCc2cnnn2CCCC1=O,0,70*,8
C[C@@H]1CN([C@H](C)CO)C(=O)c2cccc(NC(=O)c3nc4ccccc4s3)c2O[C@@H]1CN(C)Cc1ccc(-c2ccccc2)cc1,-1,34,-33
Cc1ccc(S(=O)(=O)N(C)C[C@H]2Oc3ccc(NS(=O)(=O)c4ccc(F)cc4)cc3CC(=O)N([C@@H](C)CO)C[C@@H]2C)cc1,0,6,10
O=C(CCCCC(=O)N/N=C/c1ccc2ccccc2c1)NO,0,18,73*
C[C@H](CO)N1C[C@H](C)[C@H](CN(C)Cc2ccc(C(F)(F)F)cc2)Oc2ccc(NS(=O)(=O)c3ccc(F)cc3)cc2C1=O,1,-7,-5
C[C@@H]1CN([C@@H](C)CO)C(=O)c2cccc(NC(=O)Nc3ccc(C(F)(F)F)cc3)c2O[C@@H]1CN(C)Cc1ccc(C(=O)Nc2ccccc2N)cc1,·,78*,-16
C[C@@H]1CCCCO[C@H](CN(C)Cc2ccc(C(F)(F)F)cc2)[C@@H](C)CN([C@H](C)CO)C(=O)c2cc(NS(=O)(=O)c3cccs3)ccc2O1,·,18,-9
C[C@H]1CN([C@@H](C)CO)C(=O)Cc2cc(NC(=O)Cc3ccccc3)ccc2O[C@@H]1CN(C)Cc1ccccc1,-1,51,0
C[C@@H]1CN([C@@H](C)CO)C(=O)c2cc(NC(=O)Nc3ccc(C(F)(F)F)cc3)ccc2O[C@H]1CN(C)S(=O)(=O)c1ccccc1,1,68*,-28
COc1ccc(CN(C)C[C@H]2Oc3ccc(NC(=O)Cc4cn(C)c5ccccc45)cc3CC(=O)N([C@H](C)CO)C[C@H]2C)cc1,1,14,-7
Cc1noc(C)c1S(=O)(=O)N(C)C[C@H]1Oc2c(NC(=O)c3nc4ccccc4s3)cccc2C(=O)N([C@@H](C)CO)C[C@H]1C,1,11,-5
C[C@H]1CN([C@@H](C)CO)C(=O)c2cccc(NC(=O)Nc3ccc(C(F)(F)F)cc3)c2O[C@@H]1CN(C)Cc1ccc2c(c1)OCO2,·,52,-13
COc1cccc(S(=O)(=O)N(C)C[C@@H]2Oc3ncc(C#CCN(C)C)cc3C(=O)N([C@H](C)CO)C[C@@H]2C)c1,0,15,2
C[C@@H]1CCCCO[C@H](CN(C)S(=O)(=O)c2ccc(Cl)cc2)[C@H](C)CN([C@H](C)CO)C(=O)c2cc(NS(=O)(=O)c3ccc(Cl)cc3)ccc2O1,-2,·,·
C[C@H](CO)N1C[C@H](C)[C@@H](CN(C)C(=O)Nc2ccc3c(c2)OCO3)OCCCC[C@H](C)Oc2ccc(NC(=O)c3ccccc3)cc2C1=O,-1,·,·
